From ChEMBL document CHEMBL2157922, “Synthesis and antifungal activity of diverse C-2 pyridinyl and pyridinylvinyl substituted quinolines” (2012)
≈ marks a conversion by molar mass, not a printed value.

Experiments:
Candida albicans [1] = experiment: Antifungal activity against Candida albicans ATCC 10231 at 7.8 ug/ml after 24 hrs; type: functional; conditions: ATCC 10231, 24 h
Outline: (§1)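 C. albicans was grown in 96-well RPMI-1640 broth microdilution with compound wells diluted from DMSO stocks. Growth wells with matched DMSO and sterility wells were included. After 24 h at 30 °C in a moist, dark chamber, OD405 was read. % inhibition = 100 − (CTW − SCW)/(GCW − SCW) OD, done in duplicate.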

Nannizzia gypsea = experiment: Antifungal activity against Microsporum gypseum CCC 115 after 48 hrs by broth microdilution technique; type: functional; conditions: CCC 115, 48 h
Outline: (§2)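 Moulds and dermatophytes were run by CLSI broth microdilution in MOPS-buffered RPMI-1640 at pH 7.0. Aspergillus was incubated at 30 °C and dermatophytes at 28–30 °C, in a moist, dark chamber. MIC100, the lowest concentration with no visible growth, was read visually at a time set by growth of the control fungus.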

Pichia kudriavzevii = experiment: Antifungal activity against Candida krusei CCC 117 after 48 hrs by broth microdilution technique; type: functional; conditions: CCC 117, 48 h
Candida albicans [2] = experiment: Antifungal activity against Candida albicans CCC 125 after 48 hrs by broth microdilution technique; type: functional; conditions: CCC 125, 48 h
Candida albicans [3] = experiment: Antifungal activity against Candida albicans CCC 126 after 48 hrs by broth microdilution technique; type: functional; conditions: CCC 126, 48 h
Candida albicans [4] = experiment: Antifungal activity against Candida albicans ATCC 10231 at 15.6 ug/ml after 24 hrs; type: functional; conditions: ATCC 10231, 24 h; outline: as §1
Candida albicans [5] = experiment: Antifungal activity against Candida albicans ATCC 10231 after 48 hrs by broth microdilution technique; type: functional; conditions: ATCC 10231, 48 h
Outline: (§3)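 Yeasts were tested by CLSI broth microdilution in RPMI-1640 buffered to pH 7.0 with MOPS, with compound from 250 down to 0.98 in DMSO stocks. Trays were held at 30 °C in a moist, dark chamber. MIC100, the lowest concentration giving total visual inhibition against the growth control, was read by eye at 48 h.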

Candida tropicalis = experiment: Antifungal activity against Candida tropicalis CCC 131 after 48 hrs by broth microdilution technique; type: functional; conditions: CCC 131, 48 h
Cryptococcus neoformans [6] = experiment: Antifungal activity against Cryptococcus neoformans ATCC 32264 at 31.2 ug/ml after 48 hrs; type: functional; conditions: ATCC 32264, 48 h
Outline: (§4)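 C. neoformans was tested by 96-well RPMI-1640 microdilution, with DMSO-matched growth and sterility control wells. Plates were incubated 48 h at 30 °C in a moist, dark chamber and read at OD405. % inhibition = 100 − (CTW − SCW)/(GCW − SCW), in duplicate. For the clinical isolates, MIC80 and MIC50 are the lowest concentrations giving 80% and 50% inhibition.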

Candida albicans [7] = experiment: Antifungal activity against Candida albicans CCC 129 after 48 hrs by broth microdilution technique; type: functional; conditions: CCC 129, 48 h
Candida parapsilosis = experiment: Antifungal activity against Candida parapsilosis CCC 124 after 48 hrs by broth microdilution technique; type: functional; conditions: Lodderomyces parapsilosis, CCC 124, 48 h
Candida albicans [8] = experiment: Antifungal activity against Candida albicans CCC 130 after 24 hrs by broth microdilution technique; conditions: CCC 130, 24 h
Trichophyton rubrum = experiment: Antifungal activity against Trichophyton rubrum CCC 113 after 48 hrs by broth microdilution technique; type: functional; conditions: CCC 113, 48 h
Cryptococcus neoformans [9] = experiment: Antifungal activity against Cryptococcus neoformans ATCC 32264 at 15.6 ug/ml after 48 hrs; type: functional; conditions: ATCC 32264, 48 h; outline: as §4
Nakaseomyces glabratus = experiment: Antifungal activity against Candida glabrata CCC 115 after 48 hrs by broth microdilution technique; type: functional; conditions: CCC 115, 48 h
Candida albicans [10] = experiment: Antifungal activity against Candida albicans CCC 130 after 48 hrs by broth microdilution technique; type: functional; conditions: CCC 130, 48 h
Cryptococcus neoformans [11] = experiment: Antifungal activity against Cryptococcus neoformans IM 983036 after 48 hrs by broth microdilution technique; type: functional; conditions: IM 983036, 48 h; outline: as §4
Aspergillus flavus = experiment: Antifungal activity against Aspergillus flavus ATCC 9170 after 48 hrs by broth microdilution technique; type: functional; conditions: ATCC 9170, 48 h; outline: as §2
Aspergillus niger = experiment: Antifungal activity against Aspergillus niger ATCC 9029 after 48 hrs by broth microdilution technique; type: functional; conditions: ATCC 9029, 48 h; outline: as §2
Cryptococcus neoformans [12] = experiment: Antifungal activity against Cryptococcus neoformans IM 042074 after 48 hrs by broth microdilution technique; type: functional; conditions: IM 042074, 48 h; outline: as §4
Cryptococcus neoformans [13] = experiment: Antifungal activity against Cryptococcus neoformans IM 972751 after 48 hrs by broth microdilution technique; type: functional; conditions: IM 972751, 48 h; outline: as §4
Cryptococcus neoformans [14] = experiment: Antifungal activity against Cryptococcus neoformans IM 00319 after 48 hrs by broth microdilution technique; type: functional; conditions: IM 00319, 48 h; outline: as §4
Candida albicans [15] = experiment: Antifungal activity against Candida albicans CCC 127 after 48 hrs by broth microdilution technique; type: functional; conditions: CCC 127, 48 h
[16] = test system: Trichophyton mentagrophytes; experiment: Antifungal activity against Trichophyton mentagrophytes ATCC 9972 after 48 hrs by broth microdilution technique; type: functional; conditions: ATCC 9972, 48 h; outline: as §2
Cryptococcus neoformans [17] = experiment: Antifungal activity against Cryptococcus neoformans ATCC 32264 after 48 hrs by broth microdilution technique; type: functional; conditions: ATCC 32264, 48 h; outline: as §3
Candida albicans [18] = experiment: Antifungal activity against Candida albicans ATCC 10231 at 31.2 ug/ml after 24 hrs; type: functional; conditions: ATCC 10231, 24 h; outline: as §1
Candida albicans [19] = experiment: Antifungal activity against Candida albicans CCC 128 after 48 hrs by broth microdilution technique; type: functional; conditions: CCC 128, 48 h
Aspergillus fumigatus = experiment: Antifungal activity against Aspergillus fumigatus ATCC 26934 after 48 hrs by broth microdilution technique; type: functional; conditions: ATCC 26934, 48 h; outline: as §2
Cryptococcus neoformans [20] = experiment: Antifungal activity against Cryptococcus neoformans IM 983040 after 48 hrs by broth microdilution technique; type: functional; conditions: IM 983040, 48 h; outline: as §4
Saccharomyces cerevisiae = experiment: Antifungal activity against Saccharomyces cerevisiae ATCC 9763 after 48 hrs by broth microdilution technique; type: functional; conditions: ATCC 9763, 48 h; outline: as §3
Cryptococcus neoformans [21] = experiment: Antifungal activity against Cryptococcus neoformans IM 972724 after 48 hrs by broth microdilution technique; type: functional; conditions: IM 972724, 48 h; outline: as §4

c1ccc2nc(-c3ccncc3)ccc2c1 was tested, and the inhibition at 7.8 µg/mL (Candida albicans [1]) was 50%, the MFC (Nannizzia gypsea) was 62 µg/mL (≈ 301 µM) and the MIC (Nannizzia gypsea) was 62 µg/mL (≈ 301 µM). For the same molecule, the MIC50 (Pichia kudriavzevii) was 31.2 µg/mL (≈ 151 µM), the MIC80 (Pichia kudriavzevii) was 62.5 µg/mL (≈ 303 µM) and the MIC50 (Candida albicans [2]) was 15.6 µg/mL (≈ 75.6 µM). The MIC80 (Candida albicans [2]) was 15.6 µg/mL (≈ 75.6 µM), the MIC50 (Candida albicans [3]) was 15.6 µg/mL (≈ 75.6 µM) and the MIC80 (Candida albicans [3]) was 31.2 µg/mL (≈ 151 µM). The inhibition at 15.6 µg/mL (Candida albicans [4]) was 80%, the MFC (Candida albicans [5]) was 250 µg/mL (≈ 1210 µM) and the MIC (Candida albicans [5]) was 62 µg/mL (≈ 301 µM). It also gave an MIC50 (Candida albicans [5]) of 7.8 µg/mL (≈ 37.8 µM), an MIC80 (Candida albicans [5]) of 15.6 µg/mL (≈ 75.6 µM) and an MIC50 (Candida tropicalis) of 15.6 µg/mL (≈ 75.6 µM). The MIC80 (Candida tropicalis) was 31.2 µg/mL (≈ 151 µM), the inhibition at 31.2 µg/mL (Cryptococcus neoformans [6]) was 80% and the MIC50 (Candida albicans [7]) was 7.8 µg/mL (≈ 37.8 µM). For the same molecule, the MIC80 (Candida albicans [7]) was 15.6 µg/mL (≈ 75.6 µM), the MIC50 (Candida parapsilosis) was 15.6 µg/mL (≈ 75.6 µM) and the MIC80 (Candida parapsilosis) was 31.2 µg/mL (≈ 151 µM). It also gave an MIC50 (Candida albicans [8]) of 15.6 µg/mL (≈ 75.6 µM), an MFC (Trichophyton rubrum) of 62 µg/mL (≈ 301 µM) and an MIC (Trichophyton rubrum) of 62 µg/mL (≈ 301 µM). For the same molecule, the inhibition at 15.6 µg/mL (Cryptococcus neoformans [9]) was 80%, the MIC50 (Nakaseomyces glabratus) was 15.6 µg/mL (≈ 75.6 µM) and the MIC80 (Nakaseomyces glabratus) was 15.6 µg/mL (≈ 75.6 µM). It also gave an MIC80 (Candida albicans [10]) of 31.2 µg/mL (≈ 151 µM), an MIC50 (Cryptococcus neoformans [11]) of 7.8 µg/mL (≈ 37.8 µM) and an MIC80 (Cryptococcus neoformans [11]) of 31.2 µg/mL (≈ 151 µM). It also gave an MFC (Aspergillus flavus) of 125 µg/mL (≈ 606 µM), an MIC (Aspergillus flavus) of 62 µg/mL (≈ 301 µM) and an MFC (Aspergillus niger) of 125 µg/mL (≈ 606 µM). It also gave an MIC (Aspergillus niger) of 62 µg/mL (≈ 301 µM), an MIC50 (Cryptococcus neoformans [12]) of 15.6 µg/mL (≈ 75.6 µM) and an MIC80 (Cryptococcus neoformans [12]) of 31.2 µg/mL (≈ 151 µM). For the same molecule, the MIC50 (Cryptococcus neoformans [13]) was 7.8 µg/mL (≈ 37.8 µM), the MIC80 (Cryptococcus neoformans [13]) was 31.2 µg/mL (≈ 151 µM) and the MIC50 (Cryptococcus neoformans [14]) was 31.2 µg/mL (≈ 151 µM). The MIC80 (Cryptococcus neoformans [14]) was 31.2 µg/mL (≈ 151 µM), the MIC50 (Candida albicans [15]) was 7.8 µg/mL (≈ 37.8 µM) and the MIC80 (Candida albicans [15]) was 15.6 µg/mL (≈ 75.6 µM). The MFC [16] was 62 µg/mL (≈ 301 µM), the MIC [16] was 62 µg/mL (≈ 301 µM) and the MFC (Cryptococcus neoformans [17]) was 125 µg/mL (≈ 606 µM). It also gave an MIC (Cryptococcus neoformans [17]) of 62 µg/mL (≈ 301 µM), an MIC50 (Cryptococcus neoformans [17]) of 15.6 µg/mL (≈ 75.6 µM) and an MIC80 (Cryptococcus neoformans [17]) of 15.6 µg/mL (≈ 75.6 µM). The inhibition at 31.2 µg/mL (Candida albicans [18]) was 80%, the MIC50 (Candida albicans [19]) was 7.8 µg/mL (≈ 37.8 µM) and the MIC80 (Candida albicans [19]) was 15.6 µg/mL (≈ 75.6 µM). The MFC (Aspergillus fumigatus) was 125 µg/mL (≈ 606 µM), the MIC (Aspergillus fumigatus) was 62 µg/mL (≈ 301 µM) and the MIC50 (Cryptococcus neoformans [20]) was 15.6 µg/mL (≈ 75.6 µM). For the same molecule, the MIC80 (Cryptococcus neoformans [20]) was 31.2 µg/mL (≈ 151 µM), the MFC (Saccharomyces cerevisiae) was 250 µg/mL (≈ 1210 µM) and the MIC (Saccharomyces cerevisiae) was 62 µg/mL (≈ 301 µM). The MIC50 (Cryptococcus neoformans [21]) was 31.2 µg/mL (≈ 151 µM) and the MIC80 (Cryptococcus neoformans [21]) was 31.2 µg/mL (≈ 151 µM).
